Assay results from ChEMBL document CHEMBL1143349, “Novel non-peptide nociceptin/orphanin FQ receptor agonist, 1-[1-(1-Methylcyclooctyl)-4-piperidinyl]-2-[(3R)-3-piperidinyl]-1H-benzimidazole: design, synthesis, and structure-activity relationship of oral receptor occupancy in the brain for orally potent antianxiety drug” (J Med Chem, 2009).

Key:
[1] = molecular target: T1, Kappa-type opioid receptor (Homo sapiens, UniProt P41145); assay: Agonist activity at human kappa opioid receptor expressed in HEK293 cells by [35S]GTPgammaS binding; format: functional, cell-based
[2] = molecular target: T2, Delta-type opioid receptor (Homo sapiens, UniProt P41143); assay: Agonist activity at human delta opioid receptor expressed in CHOK1 cells by [35S]GTPgammaS binding; format: functional, cell-based, CHO-K1
[3] = molecular target: T1, Kappa-type opioid receptor; assay: Displacement of [3H]enadoline from human kappa opioid receptor expressed in HEK293 cells; format: cell-based
[4] = molecular target: T2, Delta-type opioid receptor; assay: Displacement of [3H]DPDPE from human delta opioid receptor expressed in CHOK1 cells; format: cell-based, CHO-K1
[5] = molecular target: T3, Mu-type opioid receptor (Homo sapiens, UniProt P35372); assay: Displacement of [3H]DAMGO from human mu opioid receptor expressed in CHOK1 cells; format: cell-based, CHO-K1
[6] = tested on: Mus musculus; assay: Ex vivo receptor occupancy of NOP receptor in ddY mouse brain at 10 mg/kg, po after 1 hr by [3H]N/OFQ binding assay; format: functional
Summary of the method: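 Male ddY mice (5-6 week), water-deprived 24 h, dosed orally at 10 mg/kg in 0.1% methylcellulose. Brain removed 1 h later; cerebellum and medulla discarded, membranes prepared at 4 °C. Membranes (160 µg protein) incubated with 0.3 nM [3H]N/OFQ, 30 min, 25 °C; filtration read-out. Nonspecific binding with 1 µM N/OFQ. Occupancy is inhibition of specific binding versus vehicle-treated mice, three mice, mean ± SEM.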

[7] = molecular target: T3, Mu-type opioid receptor; assay: Agonist activity at human mu opioid receptor expressed in CHOK1 cells by [35S]GTPgammaS binding; format: functional, cell-based, CHO-K1
[8] = molecular target: T4, Nociceptin receptor (Homo sapiens, UniProt P41146); assay: Displacement of [3H]N/OFQ from human NOP receptor expressed in HEK293 cells; format: cell-based
[9] = molecular target: T4, Nociceptin receptor; assay: Agonist activity at human NOP receptor expressed in HEK293 cells by [35S]GTPgammaS binding; format: functional, cell-based
[10] = molecular target: T2, Delta-type opioid receptor; assay: Displacement of [3H]DPDPE from human delta opioid receptor expressed in CHOK1 cells at 1 uM; format: cell-based; conditions: CHO-K1

T1 sequence (P41145 whole entry): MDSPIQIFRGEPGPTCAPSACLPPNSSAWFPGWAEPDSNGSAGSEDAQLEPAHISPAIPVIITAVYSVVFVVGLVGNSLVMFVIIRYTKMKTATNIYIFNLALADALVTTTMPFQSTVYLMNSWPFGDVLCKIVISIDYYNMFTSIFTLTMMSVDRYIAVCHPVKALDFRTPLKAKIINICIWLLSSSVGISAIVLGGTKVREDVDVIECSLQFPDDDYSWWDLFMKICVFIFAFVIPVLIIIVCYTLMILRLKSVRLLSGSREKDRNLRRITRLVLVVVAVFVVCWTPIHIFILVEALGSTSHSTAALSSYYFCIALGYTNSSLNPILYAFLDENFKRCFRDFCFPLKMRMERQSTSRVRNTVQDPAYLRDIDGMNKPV
T3 sequence (P35372 whole entry): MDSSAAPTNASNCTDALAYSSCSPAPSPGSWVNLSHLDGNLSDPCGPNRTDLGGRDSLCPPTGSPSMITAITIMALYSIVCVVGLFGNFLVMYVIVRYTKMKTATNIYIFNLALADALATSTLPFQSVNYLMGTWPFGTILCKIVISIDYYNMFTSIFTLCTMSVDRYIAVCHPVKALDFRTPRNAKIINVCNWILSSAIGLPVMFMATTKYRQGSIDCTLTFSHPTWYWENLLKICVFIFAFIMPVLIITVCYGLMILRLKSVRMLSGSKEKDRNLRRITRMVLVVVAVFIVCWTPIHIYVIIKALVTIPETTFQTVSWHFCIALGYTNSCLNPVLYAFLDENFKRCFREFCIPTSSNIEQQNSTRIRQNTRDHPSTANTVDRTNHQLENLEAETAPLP
T4 sequence (P41146 whole entry): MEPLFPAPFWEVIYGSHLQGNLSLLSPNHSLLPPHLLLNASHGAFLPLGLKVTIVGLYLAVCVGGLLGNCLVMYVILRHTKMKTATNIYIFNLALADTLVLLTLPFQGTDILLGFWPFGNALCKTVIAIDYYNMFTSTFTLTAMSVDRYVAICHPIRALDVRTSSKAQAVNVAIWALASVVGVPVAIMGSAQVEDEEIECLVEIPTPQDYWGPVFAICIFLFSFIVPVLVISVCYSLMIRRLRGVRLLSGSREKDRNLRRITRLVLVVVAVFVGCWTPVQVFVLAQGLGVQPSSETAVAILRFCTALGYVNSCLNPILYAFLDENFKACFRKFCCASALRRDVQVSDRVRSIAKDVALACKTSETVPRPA
T2 sequence (P41143 whole entry): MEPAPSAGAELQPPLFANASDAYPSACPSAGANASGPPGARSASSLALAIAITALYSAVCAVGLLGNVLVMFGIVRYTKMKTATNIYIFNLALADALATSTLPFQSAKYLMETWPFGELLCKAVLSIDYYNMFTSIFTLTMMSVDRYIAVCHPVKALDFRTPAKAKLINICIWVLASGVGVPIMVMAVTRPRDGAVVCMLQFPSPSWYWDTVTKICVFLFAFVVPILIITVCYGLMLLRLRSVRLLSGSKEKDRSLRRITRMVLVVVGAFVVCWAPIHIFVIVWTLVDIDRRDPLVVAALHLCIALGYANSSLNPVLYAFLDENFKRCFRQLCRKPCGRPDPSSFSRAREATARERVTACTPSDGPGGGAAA

Row | Compound | EC50 [1] [µM] | EC50 [2] [µM] | Ki [3] [µM] | Ki [4] [µM] | Ki [5] [µM] | Activity [6] [%] | EC50 [7] [µM] | Ki [8] [µM] | EC50 [9] [µM] | Activity [10] [%]
1 | CC1(N2CCC(n3c([C@H]4CCCNC4)nc4ccccc43)CC2)CCCCCCC1 | 0.0084 | 0.514 | 0.0092 | 0.168 |  |  |  |  |  | 
2 | CC1(N2CCC(n3c(-c4cccc(CN)c4)nc4ccccc43)CC2)CCCCCCC1 | 0.154 |  | 0.072 | 0.14 | 0.02 | 30 | 0.34 |  |  | 
3 | CC1(N2CCC(n3c(-c4cc5ccccc5o4)nc4ccccc43)CC2)CCCCCCC1 |  |  |  |  | 0.102 | 34 | 3.67 | 0.00053 | 0.0031 | 
4 | CC1(N2CCC(n3c(-c4cccc(S(C)(=O)=O)c4)nc4ccccc43)CC2)CCCCCCC1 |  |  |  |  | 0.0063 | 34 | 0.288 | 0.00015 | 0.0016 | 
5 | CC1(N2CCC(n3cnc4ccccc43)CC2)CCCCCCC1 |  |  |  |  | 0.011 |  |  |  |  | 
6 | CC1(N2CCC(n3c([C@@H]4CCCNC4)nc4ccccc43)CC2)CCCCCCC1 | 0.08 | 4.7 | 0.0231 | > 0.667 |  | 53 |  |  |  | 
7 | CC1(N2CCC(n3c(-c4cccc(C(F)(F)F)c4)nc4ccccc43)CC2)CCCCCCC1 | 1.58 |  | 0.352 | 0.058 | 0.065 | 3.2 | 10 | 0.00063 | 0.0057 | 
8 | CN1CCC[C@@H](c2nc3ccccc3n2C2CCN(C3(C)CCCCCCC3)CC2)C1 | 0.07 | 2.19 | 0.025 | > 0.5 | 0.0037 | 61 | 0.067 | 0.0002 | 0.0014 | 
9 | CC1(N2CCC(n3c(-c4ccc5cc[nH]c5c4)nc4ccccc43)CC2)CCCCCCC1 |  |  |  |  | 0.151 | -10 | 8.63 | 0.0017 | 0.013 | 
10 | CC1CN(c2nc3ccccc3n2C2CCN(C3(C)CCCCCCC3)CC2)CC(C)N1 (configuration not stated) | 0.018 |  | 0.015 |  | 0.021 |  | 0.193 |  |  | 29
11 | CC1(N2CCC(n3c(-c4cccc(OCCO)c4)nc4ccccc43)CC2)CCCCCCC1 | 0.048 |  | 0.043 | 0.0095 | 0.011 | 38 | > 0.393 | 0.0003 | 0.0026 | 
12 | CN1CCC[C@H](c2nc3ccccc3n2C2CCN(C3(C)CCCCCCC3)CC2)C1 | 0.013 | 0.389 | 0.01 | 0.11 | 0.011 |  | 0.071 | 0.00024 | 0.0016 | 
13 | CC1(N2CCC(n3c(-c4ccc(F)c(Cl)c4)nc4ccccc43)CC2)CCCCCCC1 |  |  |  |  | 0.045 | 31 | 0.759 |  |  | 
